Series [1] is described as follows: Oral bioavailability in Sprague-Dawley rat at 2.5 mg/kg using 1:1 PEG-400/water formulation by LC-MS/MS analysis. It counts as ADME, organism-based. Conditions: in vivo. An outline of the steps: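 Rats dosed 0.5 mg/kg i.v. and 2.5 mg/kg p.o., n=3 ± SD. Default vehicle is 20% HP-β-CD; one PK set used 1:1 PEG400/water and another 30% SBE-β-CD.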
Series [2] is described as follows: Efflux ratio of apparent permeability across basolateral to apical side over apical to basolateral side in MDCK-MDR1 cells at 5 uM measured after 60 mins by LC-MS/MS analysis. The format is ADME, cell-based, Canis lupus familiaris. The note with it: dog. An outline of the steps:
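MDCK-MDR1 cells, passages 6-30, seeded at 3.4×10^5 cells/cm² and cultured 3 days. Test compound at 5 µM final (1% DMSO) in HBSS, pH 7.4, applied to the donor side. A→B and B→A runs at 37 °C for 60 min, in duplicate, quantified by LC/MS/MS. Efflux ratio taken as B-A/A-B; monolayer integrity checked by lucifer yellow.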

Series [3] can be described thus: Solubility of compound in 20% hydroxypropyl-beta-cyclodextrin. It counts as physicochemical. An outline of the steps:
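Solubility of the compound assessed in dosing excipients, including 30% SBE-β-CD, 50% PEG-400 and 20% HP-β-CD. The aim was a solution usable for rat dosing; the 20% HP-β-CD formulation was checked for a 0.1 mg/mL solution to support a 0.5 mg/kg dose.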

Series [4] is described as follows: Volume of distribution at steady state in Sprague-Dawley rat at 0.5 mg/kg, iv or 2.5 mg/kg, po using 1:1 PEG-400/water formulation by LC-MS/MS analysis. The format is ADME, organism-based. Conditions: in vivo. The method, boiled down:
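Rat PK at 0.5 mg/kg i.v. and 2.5 mg/kg p.o., vehicle 1:1 PEG400/water. n=3, values given as mean ± SD.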

A short description of series [5]: AUC (0 to 24 hrs) in Sprague-Dawley rat at 1000 mg/kg, po administered via gavage after 24 hrs using HPMC formulation by LC-MS/MS analysis. The note with it: in vivo. Details: route oral, dose 1000 mg/kg, time <=24. The format is ADME, organism-based.
Series [6] is described as follows: AUC (infinity) in Sprague-Dawley rat at 2.5 mg/kg, po by LC-MS/MS analysis. It counts as ADME, organism-based. Details: time infinity, route oral, dose 2.5 mg/kg. The note with it: in vivo. An outline of the steps:
(§1)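 Rat PK with IV and PO dosing, n=3. The usual doses were 0.5 mg/kg IV and 2.5 mg/kg PO in 20% HP-β-CD. One compound was instead given at 0.1 mg/kg IV and 0.5 mg/kg PO.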

The next series deals with Cytochrome P450 2C19 (Homo sapiens, UniProt P33261). The series can be described thus: Inhibition of CYP2C19 in human liver microsomes using S-mephenytoin as substrate measured after 15 mins by LC-MS/MS analysis. The format is ADME. The method, boiled down: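 Human liver microsomes incubated with isoform-specific probe substrates and the test compound at concentrations up to 20 µM. IC50 derived from inhibition of metabolite formation; mean of two independent experiments, with known specific inhibitors as positive controls.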
Chain of Cytochrome P450 2C19 (P33261 whole entry, canonical isoform): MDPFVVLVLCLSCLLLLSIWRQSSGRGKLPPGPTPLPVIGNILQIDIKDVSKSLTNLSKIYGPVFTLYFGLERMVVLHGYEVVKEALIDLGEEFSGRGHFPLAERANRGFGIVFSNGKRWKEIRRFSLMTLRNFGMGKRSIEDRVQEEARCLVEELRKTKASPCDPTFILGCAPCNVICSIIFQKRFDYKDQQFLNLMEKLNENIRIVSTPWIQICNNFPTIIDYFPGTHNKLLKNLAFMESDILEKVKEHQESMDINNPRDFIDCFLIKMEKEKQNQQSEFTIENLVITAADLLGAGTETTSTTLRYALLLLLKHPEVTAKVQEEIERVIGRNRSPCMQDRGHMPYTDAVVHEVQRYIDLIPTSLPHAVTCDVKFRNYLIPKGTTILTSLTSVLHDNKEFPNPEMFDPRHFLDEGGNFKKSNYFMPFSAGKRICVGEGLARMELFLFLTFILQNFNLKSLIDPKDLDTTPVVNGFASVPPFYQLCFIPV
On the technique in general: Liver microsomes are vesicles of endoplasmic reticulum, rich in cytochrome P450 enzymes.

A short description of series [7]: Tmax in Sprague-Dawley rat at 250 mg/kg, po administered via gavage after 24 hrs using HPMC formulation by LC-MS/MS analysis. It counts as ADME, organism-based. The note with it: in vivo. An outline of the steps: (§2)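 Single oral gavage of a 5% HPMC suspension at 125, 250, 500 or 1000 mg/kg to male Sprague Dawley rats, 3 per group. Plasma was sampled at 6 time points from 0.5 to 24 h.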

Series [8] can be described thus: Clearance in mouse at 0.5 mg/kg, iv by LC-MS/MS analysis. The note with it: in vivo. It counts as ADME, organism-based.
A short description of series [9]: Ex vivo receptor occupancy at GluN2B in Sprague-Dawley rat assessed as 3-[3H] 1-(azetidin-1-yl)-2-[6-(4-fluoro-3-methyl-phenyl)pyrrolo[3,2-b]pyridin-1-yl]-ethanone labelling at 3 mg/kg, po measured after 0.5 hrs by autoradiography. It counts as functional. The method, boiled down:
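Rats dosed orally at 3 mg/kg in 20% HP-β-CD; brains taken at 0.5, 2 and 6 h. Ex vivo autoradiography of brain slices with the ³H pyrrolo[3,2-b]pyridine GluN2B tracer. Labelling expressed relative to matching brain areas of vehicle-treated animals; n=2, ± SEM.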

Series [10] in a line: Cmax in Sprague-Dawley rat at 100 mg/kg, po administered via gavage after 24 hrs using nanosuspension formulation by LC-MS/MS analysis. The format is ADME, organism-based. Set-up: route oral, dose 100 mg/kg, time 24 hrs. Conditions: in vivo. An outline of the steps: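 Single oral gavage dose to male Sprague Dawley rats, 3 per dose level. Vehicles were a standard suspension in 5% HPMC (125, 250, 500 or 1000 mg/kg) or a nanosuspension (API:polymer 4:1), with stock diluted in vehicle on the day of dosing (100, 250 or 500 mg/kg). Blood was sampled at time points from 0.5 to 24 h.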

The nature of series [11]: Ratio of Cmax in Sprague-Dawley rat at 500 mg/kg/day, po administered as nanosuspension measured for 14 days to EC70 for ex vivo receptor occupancy at GluN2B in po dosed Sprague-Dawley rat assessed as 3-[3H] 1-(azetidin-1-yl)-2-[6-(4-fluoro-3-methyl-phenyl)pyrrolo[3,2-b]pyridin-1-yl]-ethanone labelling. It counts as ADME, organism-based. The note with it: 336 h.
A short description of series [12]: Solubility of compound in simulated gastric fluid at pH 1.2 measured after 3 days. It counts as physicochemical. Conditions: time 3 day. An outline of the steps:
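Solubility in aqueous buffer at pH 2 and pH 7, and in simulated gastric and intestinal fluids.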

Series [13] can be described thus: Drug level in Sprague-Dawley rat brain striatum at 0.03 mg/kg, iv after 120 min by LC-MS/MS analysis. The format is ADME, organism-based. The note with it: read-out: Drug uptake. An outline of the steps: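 Single i.v. dose of 0.03 mg/kg in 50% (w/v) PEG/water, pH 7.4; rats n=3 per group, killed at 5, 10, 30, 60 and 120 min. Cerebellum, cortex, striatum and hippocampus dissected, weighed and homogenized; drug quantified by LC-MS/MS and normalized to tissue weight. P<0.05 taken as significant versus cerebellum.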

Series [14] can be described thus: Intrinsic clearance in rat liver microsomes at 1 uM after 5 to 60 mins in presence of NADPH by LC-MS/MS analysis. The format is ADME, Microsome. The note with it: time 5-60 min, read-out: CLH.
Series [15] can be described thus: Tmax in Sprague-Dawley rat at 500 mg/kg, po administered via gavage after 24 hrs using nanosuspension formulation by LC-MS/MS analysis. The format is ADME, organism-based. The note with it: in vivo. The method, boiled down: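 Single oral gavage of a nanosuspension (API:polymer 4:1), diluted with vehicle on the dosing day, at 100, 250 or 500 mg/kg to male Sprague Dawley rats, 3 per dose. Plasma was sampled from 0.5 to 24 h.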

Series [16] in a line: Oral bioavailability in Sprague-Dawley rat at 2.5 mg/kg by LC-MS/MS analysis. The format is ADME, organism-based. Conditions: in vivo.
Series [17] is described as follows: AUC (infinity) in mouse at 2.5 mg/kg, po by LC-MS/MS analysis. It counts as ADME, organism-based. Details: route oral, time infinity, dose 2.5 mg/kg. The note with it: in vivo.
A short description of series [18]: Cmax in Sprague-Dawley rat at 0.5 mg/kg, iv or 2.5 mg/kg, po using 1:1 PEG-400/water formulation by LC-MS/MS analysis. The format is ADME, organism-based. Details: dose 2.5 mg/kg. Conditions: in vivo. An outline of the steps: (§3)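 Rat IV/PO PK at 0.5 mg/kg IV and 2.5 mg/kg PO, dosed in 1:1 PEG400/water, n=3.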
Series [19] in a line: Tmax in Sprague-Dawley rat at 1000 mg/kg, po administered via gavage after 24 hrs using HPMC formulation by LC-MS/MS analysis. The note with it: in vivo. The format is ADME, organism-based. The method, boiled down:
as §2

Series [20] can be described thus: AUC (infinity) in Sprague-Dawley rat at 0.5 mg/kg, iv or 2.5 mg/kg, po using 1:1 PEG-400/water formulation by LC-MS/MS analysis. The format is ADME, organism-based. Set-up: dose 2.5 mg/kg. The note with it: in vivo. The method, boiled down: as §3
The nature of series [21]: Clearance in Sprague-Dawley rat at 0.5 mg/kg, iv by LC-MS/MS analysis. The format is ADME, organism-based. Conditions: in vivo. The method, boiled down:
as §1

The values that follow come from ChEMBL document CHEMBL4725355, “Design, Synthesis, and Preclinical Evaluation of 3-Methyl-6-(5-thiophenyl)-1,3-dihydro-imidazo[4,5-b]pyridin-2-ones as Selective GluN2B Negative Allosteric Modulators for the Treatment of Mood Disorders” (J Med Chem, 2020).

pIC50: −log10 of the molar value. Values after ≈ are worked out from the molar mass of the structure shown.

In general, efflux ratio refers to the permeability from basolateral to apical divided by that in the opposite direction, in the common usage. A word on the solubility: it is the dissolved amount per volume that the medium holds. What is called AUC(0-t) is the area under the concentration-time curve up to a stated or last time point. Read a high AUC(0-t) as more exposure. In general, AUC(0-inf) refers to total exposure, with the tail of the curve extrapolated. A lower AUC(0-inf) goes with low exposure. As a reminder, the pIC50 is the IC50 on a negative log10 scale, so that one unit is a factor of ten. A low value points to a large IC50. For orientation: Tmax means the time at which the peak concentration occurs. As a reminder, the clearance is a measure of how efficiently the substance is removed, as volume per time. One may read the Cmax as the maximum level reached in the sampled fluid or tissue. Turning to `Cn1c(=O)n(CC(=O)N2CCC2)c2cc(-c3ccc(C(F)(F)F)s3)cnc21`, the bioavailability in series [1] and in series [16] was 132% in each case. Further, the efflux ratio at 1 h, 5 µM in series [2] worked out at 2.1. Moreover, in [3], the solubility is under 1000 µg/mL. This compound had a Vdss in series [4] of 1.9 L/kg. This compound also registered an AUC(0-t) in series [5] of 22300 ng·h/mL. Besides, the AUC(0-inf) was found to be 1830 ng·h/mL in [6], 539 ng·h/mL in [17] and 1830 ng·h/mL in series [20]. For the same compound, the pIC50 on Cytochrome P450 2C19 is under 4.30. Moreover, the Tmax in [7] worked out at 2.7 h; in series [15] it was 3.3 h; in [19], 2.3 h. Further, the clearance in series [8] was 54 mL/min/kg; in [21], 30 mL/min/kg. In addition, the Occ in series [9] was 87%. Moreover, the Cmax in series [10] was 9000 ng/mL; in series [18] it was 479 ng/mL. Besides, the Ratio in series [11] was 31. Moreover, the concentration in solution in series [12] (solubility at 72 h) was 4.4 µM (≈ 1.74 µg/mL). For the same compound, in series [13], the concentration at 2 h came to 9.8 ng/mL. Besides, the microsomal CLint at 1 µM in series [14] turned out to be 26.3 µL/min/mg.
